According to ChEMBL document CHEMBL4011622, “The Structure-Activity Relationship of a Tetrahydroisoquinoline Class of N-Methyl-d-Aspartate Receptor Modulators that Potentiates GluN2B-Containing N-Methyl-d-Aspartate Receptors” (J Med Chem, 2017):

target: Glutamate NMDA receptor; Grin1/Grin2b (Rattus norvegicus) (UniProt P35439+Q00960); assay: Positive allosteric modulation of recombinant rat GluN1/GluN2B receptor expressed in xenopus laevis oocyte assessed as potentiation of glutamate and glycine-induced current response at 30 uM at holding potential -40mV by two electrode voltage clamp method relative to control
Outline: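 Two-electrode voltage clamp at -40 mV, 23°C, pH 7.4 Ba²⁺ recording solution, on Xenopus oocytes expressing rat NMDA receptors. Currents were evoked by 100 µM glutamate plus 30 µM glycine, with compound co-applied (DMSO 0.05–0.5% final). […] Each compound used at least 4 oocytes from at least 2 frogs.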

| Structure (SMILES) | Activity | Emax |
| --- | --- | --- |
| COc1ccc(OCC2c3ccc(OC(C)C)cc3CCN2C(=O)c2cccc([N+](=O)[O-])c2)cc1 (stereo not drawn) | 198% | 203% |
| CCOc1ccc(OCC2c3ccc(OCC(C)C)cc3CCN2C(=O)c2cccc(F)c2)cc1 (stereo not drawn) | 332% | 342% |
| CCOc1ccc(OCC2c3ccc(OCC(C)C)cc3CCN2C(=O)c2cccc(Cl)c2)cc1 (stereo not drawn) | 294% | 293% |
| CCOc1ccc(OCC2c3ccc(OC(C)C)cc3CCN2C(=O)c2ccc(F)c(Cl)c2)cc1 (stereo not drawn) | 169% | 170% |
| CCOc1ccc2c(c1)CCN(C(=O)c1cccc(Cl)c1)C2COc1ccc(OC)cc1 (stereo not drawn) | 158% | 167% |
| CC(C)Oc1ccc2c(c1)CCN(C(=O)c1cccc(F)c1)C2COc1ccc(OC(F)(F)F)cc1 (stereo not drawn) | 124% | 123% |
| CC(C)Oc1ccc2c(c1)CCN(C(=O)c1cccc(Cl)c1)C2COc1ccc(OC(F)(F)F)cc1 (stereo not drawn) | 130% | 130% |

target: Glutamate NMDA receptor; Grin1/Grin2c (Rattus norvegicus) (UniProt P35439+Q00961); assay: Positive allosteric modulation of recombinant rat GluN1/GluN2C receptor expressed in xenopus laevis oocyte assessed as potentiation of glutamate and glycine-induced current response at 30 uM at holding potential -40mV by two electrode voltage clamp method relative to control
Outline: (§1)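 Two-electrode voltage clamp at -40 mV, 23°C, pH 7.4 Ba²⁺ recording solution, on Xenopus oocytes expressing rat NMDA receptors. Currents were evoked by 100 µM glutamate plus 30 µM glycine, with compound co-applied (DMSO 0.05–0.5% final). Each compound used at least 4 oocytes from at least 2 frogs.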

| Structure (SMILES) | Activity | Emax |
| --- | --- | --- |
| COc1ccc(OCC2c3ccc(OC(C)C)cc3CCN2C(=O)c2cccc([N+](=O)[O-])c2)cc1 (stereo not drawn) | 337% | 358% |
| CCOc1ccc(OCC2c3ccc(OCC(C)C)cc3CCN2C(=O)c2cccc(F)c2)cc1 (stereo not drawn) | 309% | 325% |
| CCOc1ccc(OCC2c3ccc(OCC(C)C)cc3CCN2C(=O)c2cccc(Cl)c2)cc1 (stereo not drawn) | 238% | 242% |
| CCOc1ccc(OCC2c3ccc(OC(C)C)cc3CCN2C(=O)c2ccc(F)c(Cl)c2)cc1 (stereo not drawn) | 159% | 162% |
| CCOc1ccc2c(c1)CCN(C(=O)c1cccc(Cl)c1)C2COc1ccc(OC)cc1 (stereo not drawn) | 285% | 294% |
| CC(C)Oc1ccc2c(c1)CCN(C(=O)c1cccc(F)c1)C2COc1ccc(OC(F)(F)F)cc1 (stereo not drawn) | 154% | 157% |
| CC(C)Oc1ccc2c(c1)CCN(C(=O)c1cccc(Cl)c1)C2COc1ccc(OC(F)(F)F)cc1 (stereo not drawn) | 189% | 192% |

target: Ionotropic glutamate receptor NMDA 1/2D (Rattus norvegicus) (UniProt P35439+Q62645); assay: Positive allosteric modulation of recombinant rat GluN1/GluN2D receptor expressed in xenopus laevis oocyte assessed as potentiation of glutamate and glycine-induced current response at 30 uM at holding potential -40mV by two electrode voltage clamp method relative to control; outline: as §1

| Structure (SMILES) | Activity | Emax |
| --- | --- | --- |
| COc1ccc(OCC2c3ccc(OC(C)C)cc3CCN2C(=O)c2cccc([N+](=O)[O-])c2)cc1 (stereo not drawn) | 335% | 351% |
| CCOc1ccc(OCC2c3ccc(OCC(C)C)cc3CCN2C(=O)c2cccc(F)c2)cc1 (stereo not drawn) | 351% | 364% |
| CCOc1ccc(OCC2c3ccc(OCC(C)C)cc3CCN2C(=O)c2cccc(Cl)c2)cc1 (stereo not drawn) | 342% | 351% |
| CCOc1ccc(OCC2c3ccc(OC(C)C)cc3CCN2C(=O)c2ccc(F)c(Cl)c2)cc1 (stereo not drawn) | 133% | 137% |
| CCOc1ccc2c(c1)CCN(C(=O)c1cccc(Cl)c1)C2COc1ccc(OC)cc1 (stereo not drawn) | 329% | 344% |
| CC(C)Oc1ccc2c(c1)CCN(C(=O)c1cccc(F)c1)C2COc1ccc(OC(F)(F)F)cc1 (stereo not drawn) | 136% | 137% |
| CC(C)Oc1ccc2c(c1)CCN(C(=O)c1cccc(Cl)c1)C2COc1ccc(OC(F)(F)F)cc1 (stereo not drawn) | 150% | 152% |

target: Glutamate NMDA receptor; Grin1/Grin2b (Rattus norvegicus, UniProt P35439+Q00960); assay: Positive allosteric modulation of recombinant rat GluN1/GluN2B receptor expressed in xenopus laevis oocyte assessed as potentiation of glutamate and glycine-induced current response at holding potential -40mV by two electrode voltage clamp method; outline: as §1

| Structure (SMILES) | EC50 |
| --- | --- |
| COc1ccc(OCC2c3ccc(OC(C)C)cc3CCN2C(=O)c2cccc([N+](=O)[O-])c2)cc1 (stereo not drawn) | 5.3 µM |
| CCOc1ccc(OCC2c3ccc(OCC(C)C)cc3CCN2C(=O)c2cccc(F)c2)cc1 (stereo not drawn) | 2.5 µM |
| CCOc1ccc(OCC2c3ccc(OCC(C)C)cc3CCN2C(=O)c2cccc(Cl)c2)cc1 (stereo not drawn) | 1 µM |
| CCOc1ccc(OCC2c3ccc(OC(C)C)cc3CCN2C(=O)c2ccc(F)c(Cl)c2)cc1 (stereo not drawn) | 2.2 µM |
| CCOc1ccc2c(c1)CCN(C(=O)c1cccc(Cl)c1)C2COc1ccc(OC)cc1 (stereo not drawn) | 7.8 µM |
| CC(C)Oc1ccc2c(c1)CCN(C(=O)c1cccc(F)c1)C2COc1ccc(OC(F)(F)F)cc1 (stereo not drawn) | 3.2 µM |
| CC(C)Oc1ccc2c(c1)CCN(C(=O)c1cccc(Cl)c1)C2COc1ccc(OC(F)(F)F)cc1 (stereo not drawn) | 1.4 µM |

target: Glutamate NMDA receptor; Grin1/Grin2c (Rattus norvegicus, UniProt P35439+Q00961); assay: Positive allosteric modulation of recombinant rat GluN1/GluN2C receptor expressed in xenopus laevis oocyte assessed as potentiation of glutamate and glycine-induced current response at holding potential -40mV by two electrode voltage clamp method; outline: as §1

| Structure (SMILES) | EC50 |
| --- | --- |
| COc1ccc(OCC2c3ccc(OC(C)C)cc3CCN2C(=O)c2cccc([N+](=O)[O-])c2)cc1 (stereo not drawn) | 2.8 µM |
| CCOc1ccc(OCC2c3ccc(OCC(C)C)cc3CCN2C(=O)c2cccc(F)c2)cc1 (stereo not drawn) | 3.1 µM |
| CCOc1ccc(OCC2c3ccc(OCC(C)C)cc3CCN2C(=O)c2cccc(Cl)c2)cc1 (stereo not drawn) | 1 µM |
| CCOc1ccc(OCC2c3ccc(OC(C)C)cc3CCN2C(=O)c2ccc(F)c(Cl)c2)cc1 (stereo not drawn) | 1.3 µM |
| CCOc1ccc2c(c1)CCN(C(=O)c1cccc(Cl)c1)C2COc1ccc(OC)cc1 (stereo not drawn) | 2.4 µM |
| CC(C)Oc1ccc2c(c1)CCN(C(=O)c1cccc(F)c1)C2COc1ccc(OC(F)(F)F)cc1 (stereo not drawn) | 2.5 µM |
| CC(C)Oc1ccc2c(c1)CCN(C(=O)c1cccc(Cl)c1)C2COc1ccc(OC(F)(F)F)cc1 (stereo not drawn) | 1.5 µM |

target: Ionotropic glutamate receptor NMDA 1/2D (Rattus norvegicus, UniProt P35439+Q62645); assay: Positive allosteric modulation of recombinant rat GluN1/GluN2D receptor expressed in xenopus laevis oocyte assessed as potentiation of glutamate and glycine-induced current response at holding potential -40mV by two electrode voltage clamp method; outline: as §1

| Structure (SMILES) | EC50 |
| --- | --- |
| COc1ccc(OCC2c3ccc(OC(C)C)cc3CCN2C(=O)c2cccc([N+](=O)[O-])c2)cc1 (stereo not drawn) | 3.4 µM |
| CCOc1ccc(OCC2c3ccc(OCC(C)C)cc3CCN2C(=O)c2cccc(F)c2)cc1 (stereo not drawn) | 3.4 µM |
| CCOc1ccc(OCC2c3ccc(OCC(C)C)cc3CCN2C(=O)c2cccc(Cl)c2)cc1 (stereo not drawn) | 1.5 µM |
| CCOc1ccc(OCC2c3ccc(OC(C)C)cc3CCN2C(=O)c2ccc(F)c(Cl)c2)cc1 (stereo not drawn) | 2.2 µM |
| CCOc1ccc2c(c1)CCN(C(=O)c1cccc(Cl)c1)C2COc1ccc(OC)cc1 (stereo not drawn) | 3 µM |
| CC(C)Oc1ccc2c(c1)CCN(C(=O)c1cccc(F)c1)C2COc1ccc(OC(F)(F)F)cc1 (stereo not drawn) | 4.1 µM |
| CC(C)Oc1ccc2c(c1)CCN(C(=O)c1cccc(Cl)c1)C2COc1ccc(OC(F)(F)F)cc1 (stereo not drawn) | 1.7 µM |
